Results: publication PMC3230563 (International Journal of Nanomedicine, 2011)

Experiments:
rat = settings: oral, no reference given; cited from earlier work
[1] = In vivo pharmacokinetics in rats; set-up: species or system Male Wistar rats; settings: for half-life: T1/2, rat; for Tmax: Tmax average
Summary of the method: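 Fasted (12 h) male Wistar rats under 0.5% isoflurane received 200 μg/kg in isotonic solution by tail-vein bolus (n = 4). Serial intracardiac blood went into 0.109 M citrate from 2 min to 24 h, and plasma was stored at −20°C. Concentration came from an anti-Xa chromogenic calibration curve, with over-range samples diluted in human normal plasma. Noncompartmental PK used trapezoidal AUC; bioavailability was the dose-corrected oral/IV AUC ratio.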

[2] = male, Wistar, rat, plasma, iv, 200 ug/kg
[3] = male, Wistar, rat, plasma, iv, 200 ug/kg, IV bolus
[4] = male, Wistar, rat, plasma, po, 5 mg/kg
[5] = male, Wistar, rat, plasma, po, 5 mg/kg, 5 mg/kg Fp
[6] = male, Wistar, rat, plasma, sc, 200 ug/kg
[7] = rat, IV bolus, 200 μg/kg, listed as IV Fp solution

For `CCCCCCCCCCCCCCCC[N+](C)(C)C` [CTAB, hexadecyltrimethyl ammonium bromide], the LD50 (rat) is given as 410 mg/kg.

For `CCCCCCCCCCCCCCCCCCN` [SA, stearylamine], the LD50 (rat) is given as 1395 mg/kg.

`CO[C@H]1O[C@H](COS(=O)(=O)O)[C@@H](O[C@@H]2O[C@@H](C(=O)O)[C@@H](O[C@H]3O[C@H](COS(=O)(=O)O)[C@@H](O[C@@H]4O[C@H](C(=O)O)[C@@H](O[C@H]5O[C@H](COS(=O)(=O)O)[C@@H](O)[C@H](O)[C@H]5NS(=O)(=O)O)[C@H](O)[C@H]4O)[C@H](OS(=O)(=O)O)[C@H]3NS(=O)(=O)O)[C@H](O)[C@H]2OS(=O)(=O)O)[C@H](O)[C@H]1NS(=O)(=O)O` [Fp, fondaparinux] showed an AUC(0-inf) [1, 2] of 2.3 µg·h/mL, a Cmax [1, 2] of 1.42 ± 0.12 µg/mL and a bioavailability ([1]; male, Wistar, rat, plasma, iv, 200 ug/kg, Absolute bioavailability, IV bolus, 200 μg/kg (reference)) of 100%. It also gave an MRT ([1]; male, Wistar, rat, plasma, iv, 200 ug/kg, MRT, IV bolus) of 1.17 h, a half-life [1, 3] of 1.8 h and a Tmax [1, 3] of 0.0333 h. It also gave an AUC(0-inf) [1, 4] of 0.812 µg·h/mL, a Cmax [1, 4] of 0.06 ± 0.02 µg/mL and an MRT ([1]; male, Wistar, rat, plasma, po, 5 mg/kg, MRT, 5 mg/kg Fp) of 1.36 h. It also gave a half-life [1, 5] of 0.862 ± 0.607 h, a Tmax [1, 5] of 2 h and an AUC(0-inf) [1, 6] of 2.57 µg·h/mL. For the same compound, the Cmax [1, 6] was 0.836 ± 0.19 µg/mL, the MRT ([1]; male, Wistar, rat, plasma, sc, 200 ug/kg, MRT) was 3.87 h and the half-life [1, 6] was 1.47 ± 1.4 h. For the same compound, the Tmax [1, 6] was ≤ 1 h, the “anti-Xa level in rat plasma” value ([1]; oral Fp solution alone, 0.5, 2 mg/kg, limit of quantification 0.01 μg/mL) was “below the limit of quantification” and the Clearance ([1]; rat, IV bolus, 200 μg/kg) was 490.52 ± 14.74 µL/min. The MRT [1, 7] was 1.8028 ± 0.4345 h, the T1/2 [1, 7] was 1.175 ± 0.2938 h and the Clearance ([1]; rat, SC, 200 μg/kg) was 493.89 ± 5.478 µL/min. The Absolute bioavailability ([1]; rat, SC, 200 μg/kg, dose corrected AUC versus IV, listed as SC Fp solution) was 115.84 ± 17.92 (4) %, the Tmax average ([1]; rat, SC, 200 μg/kg, listed as SC Fp solution) was 1 h and the Clearance ([1]; rat, oral, 5 mg/kg Fp) was 455.43 ± 14.51 µL/min.
